Legend:
TLR7 = target: T1, TLR7 (Mus musculus, UniProt P58681); assay: Ex vivo PD marker CD69 on B cells vs MHV370 blood exposure in NZB/W F1 mice
T1 sequence (P58681 27-1050): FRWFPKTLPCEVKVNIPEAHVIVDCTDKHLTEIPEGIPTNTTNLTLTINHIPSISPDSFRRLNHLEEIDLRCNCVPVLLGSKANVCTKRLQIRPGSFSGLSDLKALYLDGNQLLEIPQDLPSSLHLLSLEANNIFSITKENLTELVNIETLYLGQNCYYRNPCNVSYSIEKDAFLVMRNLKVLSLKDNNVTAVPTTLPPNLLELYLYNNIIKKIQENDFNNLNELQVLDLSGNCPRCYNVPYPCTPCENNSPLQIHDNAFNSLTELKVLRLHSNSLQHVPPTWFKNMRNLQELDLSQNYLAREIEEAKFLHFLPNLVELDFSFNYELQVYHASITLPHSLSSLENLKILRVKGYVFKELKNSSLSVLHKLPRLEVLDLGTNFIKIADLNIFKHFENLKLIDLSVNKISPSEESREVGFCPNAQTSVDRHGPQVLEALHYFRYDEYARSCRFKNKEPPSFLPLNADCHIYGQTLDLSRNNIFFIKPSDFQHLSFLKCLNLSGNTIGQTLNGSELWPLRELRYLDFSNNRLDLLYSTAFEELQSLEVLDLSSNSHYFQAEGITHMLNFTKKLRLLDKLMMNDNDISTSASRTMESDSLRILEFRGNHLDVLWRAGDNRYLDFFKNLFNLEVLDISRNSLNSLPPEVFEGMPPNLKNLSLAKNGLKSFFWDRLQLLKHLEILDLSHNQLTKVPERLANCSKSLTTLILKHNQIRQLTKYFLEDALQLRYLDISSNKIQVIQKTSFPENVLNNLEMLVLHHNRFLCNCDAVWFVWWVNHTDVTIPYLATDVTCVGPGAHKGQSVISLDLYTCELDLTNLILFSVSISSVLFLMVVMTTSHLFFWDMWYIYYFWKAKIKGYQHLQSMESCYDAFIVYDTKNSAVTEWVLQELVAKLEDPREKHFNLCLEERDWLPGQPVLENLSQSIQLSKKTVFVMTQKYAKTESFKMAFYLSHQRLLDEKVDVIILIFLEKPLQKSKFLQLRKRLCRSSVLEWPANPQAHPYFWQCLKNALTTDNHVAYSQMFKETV
Summary of the method: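 NZB/W F1 mice were dosed with test compound in food. Anticoagulated whole blood was diluted 1:1 in RPMI1640 and stimulated with 0.07 μg/mL R848 or medium at 37°C, 5% CO2. CD69 MFI on CD19+ B cells was read by flow cytometry. Drug concentration in whole blood was measured by LC-MS/MS.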

TLR2/6 = TLR2/6 (Homo sapiens, UniProt O60603+Q9Y2C9); assay: Ramos Blue reporter B cell line, FSL-1 stimulation; assay type: cell-based; conditions: Ramos cells; up to 10 μM; n = 4, data not shown
Sequence of TLR2/6 (O60603 21-784): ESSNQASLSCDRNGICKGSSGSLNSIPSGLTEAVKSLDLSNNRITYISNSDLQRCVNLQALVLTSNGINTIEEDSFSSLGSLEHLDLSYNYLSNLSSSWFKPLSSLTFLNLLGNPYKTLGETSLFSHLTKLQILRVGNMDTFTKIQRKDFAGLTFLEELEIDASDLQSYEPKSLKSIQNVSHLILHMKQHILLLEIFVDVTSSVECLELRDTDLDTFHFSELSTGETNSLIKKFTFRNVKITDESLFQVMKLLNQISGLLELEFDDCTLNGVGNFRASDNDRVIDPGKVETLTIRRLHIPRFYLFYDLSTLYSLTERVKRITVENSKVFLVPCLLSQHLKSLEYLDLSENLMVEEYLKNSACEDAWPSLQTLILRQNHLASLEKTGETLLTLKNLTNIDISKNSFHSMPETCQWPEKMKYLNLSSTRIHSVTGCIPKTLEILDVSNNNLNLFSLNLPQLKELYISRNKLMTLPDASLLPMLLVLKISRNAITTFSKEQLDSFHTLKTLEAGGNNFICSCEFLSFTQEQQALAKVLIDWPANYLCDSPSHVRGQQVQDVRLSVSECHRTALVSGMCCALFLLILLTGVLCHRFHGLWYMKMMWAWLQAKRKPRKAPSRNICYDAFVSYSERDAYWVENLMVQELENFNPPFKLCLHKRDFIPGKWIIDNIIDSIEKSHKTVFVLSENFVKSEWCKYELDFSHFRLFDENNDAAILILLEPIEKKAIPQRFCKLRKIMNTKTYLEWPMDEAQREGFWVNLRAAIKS
Sequence of TLR2/6 (Q9Y2C9 32-796): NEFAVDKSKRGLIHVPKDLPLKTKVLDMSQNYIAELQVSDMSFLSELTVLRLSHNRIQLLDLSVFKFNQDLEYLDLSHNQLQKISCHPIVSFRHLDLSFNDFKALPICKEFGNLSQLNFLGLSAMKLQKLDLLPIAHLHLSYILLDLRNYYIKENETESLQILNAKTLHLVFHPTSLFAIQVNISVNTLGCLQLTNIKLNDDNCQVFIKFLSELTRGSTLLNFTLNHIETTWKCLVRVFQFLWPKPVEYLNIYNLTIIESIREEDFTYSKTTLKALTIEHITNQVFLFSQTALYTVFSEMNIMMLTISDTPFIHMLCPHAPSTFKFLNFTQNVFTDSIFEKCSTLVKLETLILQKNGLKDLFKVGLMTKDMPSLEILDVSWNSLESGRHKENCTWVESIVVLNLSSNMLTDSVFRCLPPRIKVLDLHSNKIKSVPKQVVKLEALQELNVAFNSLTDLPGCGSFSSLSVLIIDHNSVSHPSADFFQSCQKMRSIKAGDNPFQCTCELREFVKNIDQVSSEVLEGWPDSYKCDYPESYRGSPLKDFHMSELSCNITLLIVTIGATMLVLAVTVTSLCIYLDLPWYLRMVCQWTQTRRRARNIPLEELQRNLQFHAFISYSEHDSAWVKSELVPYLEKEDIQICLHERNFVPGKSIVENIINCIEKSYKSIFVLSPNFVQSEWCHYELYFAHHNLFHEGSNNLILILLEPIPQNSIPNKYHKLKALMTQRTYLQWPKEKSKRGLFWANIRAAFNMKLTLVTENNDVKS
Summary of the method: (§1)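 Ramos Blue B reporter cells were pre-treated 30 min at 37°C, 5% CO2 with increasing concentrations of test compound or 0.25% v/v DMSO. They were then stimulated with the respective agonist, and reporter activity was read.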

B cell receptor = assay: B cell receptor-mediated activation in human blood; assay type: cell-based; conditions: up to 16 μM; n = 2, data not shown
Summary of the method: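 Heparinized human blood was given a 3-fold serial dilution of test compound, top 16 μM, for 1.5 h at 37°C. B cells were then activated with 50 μg/mL anti-human IgM for 20 min at 37°C. Samples were lysed/fixed and permeabilized, then stained for pAkt([…]) and CD20. Readout was by flow cytometry.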

TLR5 = TLR5 (Homo sapiens, UniProt O60602); assay: Human PBMC cytokine secretion, TLR5 agonist; assay type: cell-based; conditions: human PBMCs; up to 10 μM; n = 5 donors, data not shown
Sequence of TLR5 (O60602 21-858): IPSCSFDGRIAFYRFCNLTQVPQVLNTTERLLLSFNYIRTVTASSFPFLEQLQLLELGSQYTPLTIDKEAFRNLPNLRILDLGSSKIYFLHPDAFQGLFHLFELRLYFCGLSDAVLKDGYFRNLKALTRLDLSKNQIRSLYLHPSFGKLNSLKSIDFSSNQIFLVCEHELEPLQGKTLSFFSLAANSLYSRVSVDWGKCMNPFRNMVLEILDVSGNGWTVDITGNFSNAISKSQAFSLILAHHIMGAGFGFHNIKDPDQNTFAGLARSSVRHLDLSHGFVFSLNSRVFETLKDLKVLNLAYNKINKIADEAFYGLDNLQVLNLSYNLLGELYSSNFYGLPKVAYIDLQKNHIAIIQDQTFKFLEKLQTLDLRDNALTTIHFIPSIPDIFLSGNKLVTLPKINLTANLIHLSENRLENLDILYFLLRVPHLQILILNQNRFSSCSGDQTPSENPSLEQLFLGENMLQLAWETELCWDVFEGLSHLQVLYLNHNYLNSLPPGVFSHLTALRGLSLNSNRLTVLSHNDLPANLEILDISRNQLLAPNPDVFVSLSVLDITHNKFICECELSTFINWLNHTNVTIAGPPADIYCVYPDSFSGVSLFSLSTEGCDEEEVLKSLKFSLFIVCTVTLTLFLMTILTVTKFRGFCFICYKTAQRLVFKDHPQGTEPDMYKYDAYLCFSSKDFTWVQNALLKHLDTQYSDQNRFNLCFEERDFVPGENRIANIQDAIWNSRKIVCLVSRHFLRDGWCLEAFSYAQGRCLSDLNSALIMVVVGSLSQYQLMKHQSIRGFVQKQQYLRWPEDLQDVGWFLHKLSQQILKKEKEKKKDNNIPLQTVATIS
Summary of the method: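 Human PBMCs were pre-incubated 30 min with test compound, then stimulated with the respective TLR or IL-1R agonist at doses from earlier work. Cytokines in supernatants were quantified by immunoassay. Viability across the dose range was checked by CellTiter-Glo.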

[1] = tested on: immune-complex stimulated ISG panel in PBMCs; assay: Five-gene ISG panel in PBMCs stimulated with SLE immune complexes; assay type: cell-based, human; conditions: MHV370 0.1 μM
Summary of the method: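 PBMCs were pre-treated 30 min with test compound, HCQ or 0.1% DMSO, then stimulated 20 h with SLE serum pre-complexed with U-937 necrotic extract. RNA was extracted and ISGs quantified by qRT-PCR with the 2−ΔΔCt method against 18S rRNA, using biological replicates. Global ISG induction was derived by normalizing each ISG's relative induction to 100%.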

[2] = tested on: PMA-mediated ROS secretion from neutrophils; assay: Human neutrophil ROS production, PMA stimulation; assay type: cell-based
Summary of the method: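 Cells were pre-treated 30 min with increasing concentrations of test compound or 0.1% v/v DMSO. They were then stimulated 30 min at 37°C, 5% CO2 with TL8-506 or PMA (50 ng/mL). ROS was detected with 2 μM dihydrorhodamine for 15 min at 37°C and read by flow cytometry. Signals were normalized to vehicle; viability was checked by CellTiter-Glo.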

NOD1 = NOD1 (Homo sapiens, UniProt Q9Y239); assay: Ramos Blue reporter B cell line, Tri-DAP stimulation; assay type: cell-based; conditions: Ramos cells; up to 10 μM; n = 4, data not shown
Sequence of NOD1 (Q9Y239 whole entry): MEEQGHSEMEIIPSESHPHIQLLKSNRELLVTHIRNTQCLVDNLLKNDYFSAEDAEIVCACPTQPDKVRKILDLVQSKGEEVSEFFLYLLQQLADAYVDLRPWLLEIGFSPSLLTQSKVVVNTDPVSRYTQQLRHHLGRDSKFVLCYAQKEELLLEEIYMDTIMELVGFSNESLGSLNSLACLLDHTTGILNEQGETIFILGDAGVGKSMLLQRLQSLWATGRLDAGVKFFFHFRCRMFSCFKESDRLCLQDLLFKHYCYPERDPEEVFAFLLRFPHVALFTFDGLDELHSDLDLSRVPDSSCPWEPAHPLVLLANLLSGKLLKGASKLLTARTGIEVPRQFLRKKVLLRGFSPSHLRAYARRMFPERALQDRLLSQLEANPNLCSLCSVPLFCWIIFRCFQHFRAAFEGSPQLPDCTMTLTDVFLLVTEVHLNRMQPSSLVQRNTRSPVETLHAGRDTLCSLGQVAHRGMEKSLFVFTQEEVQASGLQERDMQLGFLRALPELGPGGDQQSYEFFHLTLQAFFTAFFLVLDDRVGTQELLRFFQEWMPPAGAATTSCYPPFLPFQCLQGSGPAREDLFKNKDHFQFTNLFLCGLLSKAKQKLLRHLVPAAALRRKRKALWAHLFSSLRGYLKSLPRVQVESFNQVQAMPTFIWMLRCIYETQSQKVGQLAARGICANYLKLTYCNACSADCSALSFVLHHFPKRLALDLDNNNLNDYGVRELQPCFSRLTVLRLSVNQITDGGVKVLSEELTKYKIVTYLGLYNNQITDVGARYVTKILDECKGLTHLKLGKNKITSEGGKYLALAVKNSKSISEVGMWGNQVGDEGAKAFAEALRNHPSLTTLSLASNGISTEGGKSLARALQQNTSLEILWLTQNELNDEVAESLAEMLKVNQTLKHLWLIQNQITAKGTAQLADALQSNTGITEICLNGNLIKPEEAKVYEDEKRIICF
Summary of the method: as §1

TLR3 = TLR3 (Homo sapiens, UniProt O15455); assay: Ramos Blue reporter B cell line, Poly; assay type: cell-based; conditions: Ramos cells; Poly(I:C) stimulation
Sequence of TLR3 (O15455 24-904): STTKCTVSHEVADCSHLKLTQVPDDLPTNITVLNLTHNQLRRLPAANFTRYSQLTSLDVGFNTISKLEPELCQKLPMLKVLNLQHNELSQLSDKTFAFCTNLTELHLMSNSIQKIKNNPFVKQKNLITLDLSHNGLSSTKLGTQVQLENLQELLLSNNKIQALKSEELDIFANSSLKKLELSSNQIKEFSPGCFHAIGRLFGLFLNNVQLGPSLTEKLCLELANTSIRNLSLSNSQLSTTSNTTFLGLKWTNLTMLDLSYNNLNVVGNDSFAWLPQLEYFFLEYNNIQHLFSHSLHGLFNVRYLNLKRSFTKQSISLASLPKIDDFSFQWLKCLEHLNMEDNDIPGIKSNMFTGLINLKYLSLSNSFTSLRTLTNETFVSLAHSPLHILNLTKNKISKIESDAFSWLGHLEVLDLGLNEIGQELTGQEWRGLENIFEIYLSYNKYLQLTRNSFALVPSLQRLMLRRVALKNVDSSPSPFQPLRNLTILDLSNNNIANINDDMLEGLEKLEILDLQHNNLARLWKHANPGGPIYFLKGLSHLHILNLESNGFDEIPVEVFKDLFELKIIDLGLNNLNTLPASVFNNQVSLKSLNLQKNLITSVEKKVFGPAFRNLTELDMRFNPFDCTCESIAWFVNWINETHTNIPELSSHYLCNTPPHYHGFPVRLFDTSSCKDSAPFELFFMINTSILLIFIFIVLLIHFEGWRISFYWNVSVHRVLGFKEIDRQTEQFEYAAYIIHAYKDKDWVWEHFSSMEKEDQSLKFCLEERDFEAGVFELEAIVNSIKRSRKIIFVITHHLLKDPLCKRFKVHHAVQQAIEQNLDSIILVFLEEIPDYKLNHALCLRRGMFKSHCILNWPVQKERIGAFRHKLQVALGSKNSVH
Summary of the method: as §1

Cc1cc(N2CCc3c(c(C)nn3CC34CCC(NC(=O)[C@@H]5COCCN5)(CC3)CC4)C2)c2cnn(C)c2n1 [MHV370, (S)-N-(4-((5-(1,6-dimethyl-1H-pyrazolo[3,4-b]pyridin-4-yl)-3-methyl-4,5,6,7-tetrahydro-1H-pyrazolo[4,3-c]pyridin-1-yl)methyl)bicyclo[2.2.2]octan-1-yl)morpholine-3-carboxamide]
IC50 (TLR7): 35 nM
interference with TLR2/6-driven activity (TLR2/6): did not interfere
activation of B cell responses via the B cell receptor (B cell receptor): unaffected
interference with cytokine secretion, TLR5 agonist (TLR5): did not significantly interfere
expression of a five-panel ISG signature [1]: strongly suppressed
block of ROS production, PMA stimulation [2]: but not with phorbol myristate acetate
interference with NOD1-driven activity (NOD1): did not interfere
inhibitory activity against TLR3 (TLR3): no or very limited inhibitory activity

From paper PMC10213863 (Cell Reports Medicine, 2023)
